From PubChem
The list is not random: actives were taken first. Their share in the collection is about 2.4%.
HGIII-sPLA2 inh: Blocks human group III sPLA2 activity; Q9NZ20; QFRET BODIPY PC-A2 liposome hydrolysis, fluorescence; inhibition, % at 12.2 µM; hit rate 0.56% among 370,000; AID 743126;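 active means inhibition above mean plus 3 SD of compounds lying within the high and low control bounds, cut at about 19% in these data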;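 further: 0% = median of test compound wells and 100% = no enzyme DMSO wells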
Target sequence (Q9NZ20 whole entry, looked up): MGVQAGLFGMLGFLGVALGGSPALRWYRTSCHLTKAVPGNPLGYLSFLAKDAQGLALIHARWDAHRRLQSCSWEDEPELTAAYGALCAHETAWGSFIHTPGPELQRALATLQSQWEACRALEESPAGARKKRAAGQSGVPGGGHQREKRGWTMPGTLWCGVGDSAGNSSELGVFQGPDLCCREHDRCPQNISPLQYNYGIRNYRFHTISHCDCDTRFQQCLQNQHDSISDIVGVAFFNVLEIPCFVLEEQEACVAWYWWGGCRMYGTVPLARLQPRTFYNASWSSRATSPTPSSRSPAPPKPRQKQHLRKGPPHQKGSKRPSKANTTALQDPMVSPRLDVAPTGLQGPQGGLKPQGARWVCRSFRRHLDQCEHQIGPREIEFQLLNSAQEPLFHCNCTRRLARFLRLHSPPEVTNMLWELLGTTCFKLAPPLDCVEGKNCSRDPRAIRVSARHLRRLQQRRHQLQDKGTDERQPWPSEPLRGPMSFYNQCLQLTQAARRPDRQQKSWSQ
IMP-1 inhibitor: blocks Pseudomonas aeruginosa IMP-1 metallo-beta-lactamase; purified IMP-1, nitrocefin hydrolysis, epi-absorbance fluorescence; inhibition, % at 5.6 µM; hit rate 0.45% among 290,000;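 active means inhibition above the mean plus 3 SD of all compounds in the same screening run, cut at about 4.5% in these data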;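 further: 0% = IMP-1 with DMSO and 100% = DMSO wells lacking enzyme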
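Material – recombinant IMP-1 enzyme, purified · Amount – IMP-1 0.2 nM before substrate addition · Medium – HEPES buffer pH 7.1 with ZnSO4 and Brij 35 · Timing – 25 °C, 15 min preincubation, 25 min reaction · Measured by – plate fluorescence quenching by hydrolysis product, ex 480/em 530 nm · Read-out – percent enzyme inhibition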
VIM-2 inhibitor: blocks Pseudomonas aeruginosa VIM-2 metallo-beta-lactamase; purified VIM-2, nitrocefin hydrolysis, epi-absorbance fluorescence; inhibition, % at 5.6 µM; hit rate 0.89% among 290,000; AID 1527;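 active means inhibition above the mean of all tested compounds plus 3 SD, cutoff set per screening run, cut at about 7.5% in these data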;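 further: red hydrolysis product quenches plate fluorescence so inhibitors raise well fluorescence; 0% = enzyme with DMSO and 100% = DMSO without enzyme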
PfM18AAP inh: blocks P. falciparum M18 aspartyl aminopeptidase. recombinant PfM18AAP, H-Glu-NHMec fluorogenic cleavage. hit rate 1.2% among 290,000. inhibition, % at 7.35 µM;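 active means inhibition above the campaign mean inhibition over all tested compounds plus 3 SD, cut at about 28% in these data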;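 further: 0% = plate median of test compound wells and 100% = 2 mM ZnCl2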
* marks the source's active call; other numbers are inactive results; / = no result shown.

SMILES | HGIII-sPLA2 inh | IMP-1 inhibitor | VIM-2 inhibitor | PfM18AAP inh
COc1cc(OC)c(C2CC(=O)N3CN(c4ccc(C)cc4)CSC3=C2C#N)cc1OC (stereo not given) | -11.1 | -0.1 | -5.1 | 31.1*
CC(=O)N1N=C(c2ccc(Cl)cc2)CC1c1ccco1 (stereo not given) | 4.3 | -1.2 | 9.9* | -0.5
Cc1ccc(C(c2sc3ncnn3c2O)N2CC(C)CC(C)C2)cc1 (stereo not given) | -36.7 | -0.3 | 1.4 | 29.6*
Cc1ccnc(NC(=O)Cc2ccc([N+](=O)[O-])cc2)c1 | -11.5 | -4.5 | -4.2 | 3.7
O=C(COc1ccc2c3c(c(=O)oc2c1)CCC3)NCCCN1CCCC1=O | 5.8 | -0.4 | 10.7* | -4.2
N#CC1=C2SCN(Cc3ccco3)CN2C(=O)CC1c1cccc2ccccc12 (stereo not given) | -9.3 | -3.0 | 1.6 | 29.8*
COc1cc(OC)cc(C(=O)c2c(C)c(C#N)c3ccccn23)c1 | 4.9 | -2.0 | 7.8* | -1.9
O=C(N/N=C/c1sc(=O)[nH]c1-[n+]1ccccc1)c1ccccc1[O-] | -4.1 | 1.2 | 0.2 | 11.1
CCOC(=O)c1cc(-c2ccc(N3CCOCC3)cc2)nn1-c1ccccc1C(=O)O | -3.5 | 22.5* | 0.9 | -17.7
CCN(C(=O)c1cc2c(=O)n3cccc(C)c3nc2s1)C1CCCCC1 | -0.1 | -2.2 | 9.0* | 5.8
COc1cccc(NC(=O)c2ccc(OC(F)(F)F)cc2)c1 | -5.8 | / | / | /
COC(=O)CSc1nnc(-c2cc(-c3ccccc3)n[nH]2)n1N | 0.8 | / | / | /
CCN1CCCC1CNC(=O)c1cc([N+](=O)[O-])c(N(C)C)cc1OC (stereo not given) | 8.5 | -1.5 | 1.9 | -4.4
c1ccc(-c2nnc3sc(-c4ccncc4)nn23)cc1 | 5.3 | -2.8 | 9.0* | 3.2
COC(=O)[C@@]12C[C@@H](CC(=O)NCCCCc3ccccc3)C(=O)N(Cc3ccco3)C1=CCC(C)(C)C2 | -12.4 | / | / | /
CC1(N=Cc2cc(Cl)ccc2O)COP(=O)(Nc2ccccc2)OC1 (stereo not given) | -7.0 | / | / | /
COC(=O)c1cc2c(=O)c3ccccc3oc2nc1/C=C/N(C)C | 9.2 | 3.5 | 7.7* | 7.1
CCCCN(C(=O)c1ccc(C#N)cc1)c1c(N)n(CCC)c(=O)[nH]c1=O | 2.2 | -3.5 | -4.1 | 0.6
O=C(CN1C(=O)/C(=C/c2cccc(Br)c2)SC1=S)NCCCN1CCOCC1 | -13.8 | 4.8* | -3.2 | 17.3
Cc1noc(C)c1C(C)C1=CCCCC1 (stereo not given) | 5.5 | / | / | /
COc1cc2cc(C(=O)N(C)C3CCS(=O)(=O)C3)[nH]c2cc1OC (stereo not given) | 6.0 | -4.9 | 8.1* | -1.8
COc1ccc(CC(=O)Nc2sc3c(c2C(N)=O)CCCC3)cc1 | -6.6 | 1.2 | -1.0 | 0.3
O=C(Nc1ccccc1)c1ccc(-c2ccc([N+](=O)[O-])cc2)o1 | 0.2 | 5.0* | 2.0 | 24.6
Cc1nn2c(N3CCCC3)c3c(nc2c1-c1ccccc1)CCC3 | -4.2 | 0.0 | 3.8 | -9.5
CCOc1ccc(NC(=O)N2CCC(C(N)=O)(N3CCCCC3)CC2)cc1 | 1.7 | -2.5 | -2.9 | 28.4*
SMILES | HGIII-sPLA2 inh | IMP-1 inhibitor | VIM-2 inhibitor | PfM18AAP inh
Cc1nc2sc(C(=O)NCc3nccs3)c(N)c2c(C)c1Cl | 3.2 | / | / | /
O=C(O)c1cccc(N2C(=O)c3cccc(Oc4ccc(Cl)cc4)c3C2=O)c1 | -13.8 | 19.6* | 4.9 | 2.1
COC(=O)[C@H](CC(C)C)N(CCCc1cn(CC2CCCCC2)nn1)S(=O)(=O)c1ccccc1Br | -19.4 | / | / | /
Cc1ccccc1/C=N/n1c(-c2ccccn2)n[nH]c1=S | 4.0 | -5.0 | -0.6 | 2.5
COc1ccc(C2C(C#N)=C(N)N(c3sc4c(c3C#N)CCCC4)C3=C2C(=O)CC(C)(C)C3)cc1 (stereo not given) | / | 4.7* | -0.9 | 14.1
CC(NO)/C(=N\O)c1cccs1 (stereo not given) | 23.6* | -2.5 | 0.2 | -0.4
COC1(OC)C=CC(=O)C=C1NC(=O)c1ccccc1OC(C)=O | 0.6 | / | / | /
O=C(CCc1ccccc1)NNC(=S)NCCc1ccccc1 | 10.8 | -1.7 | -1.7 | 4.7
O=C(CCCc1nc(-c2ccccc2Cl)no1)NCc1cccnc1 | 0.0 | 5.7* | -3.0 | 0.0
O=C(N/N=C/c1ccc(O)cc1)c1[nH]c2ccc(Br)cc2c1-c1ccccc1 | -20.3 | -1.6 | -2.2 | 5.9
Oc1ccc(/C=N/Nc2ccnc3cc(Cl)ccc23)cc1O | 13.5 | -2.8 | 1.1 | 28.7*
C[C@H]1CN([C@@H](C)CO)C(=O)c2cc(Br)cnc2O[C@@H]1CN(C)C(=O)Nc1ccc(C(F)(F)F)cc1 | 8.0 | / | / | /
Cc1nc(NC(=O)C(C)(C)C)sc1C(=O)Cn1cc(CCCC#N)nn1 | -15.6 | / | / | /
COc1cc(S(=O)(=O)NC(Cc2c[nH]c3ccccc23)C(=O)O)ccc1NC(C)=O (stereo not given) | -1.8 | 5.9* | -0.8 | -7.3
N#Cc1c(N2C(=O)Nc3ccccc3N2O)sc2c1CCCC2 | -8.6 | -3.2 | 0.8 | -3.3
